According to ChEMBL document CHEMBL3526151, “Reversible disulfide formation of the glutamate carboxypeptidase II inhibitor E2072 results in prolonged systemic exposures in vivo” (Drug Metab Dispos, 2012):

Columns and labels:
[1] = Tmax in Sprague-Dawley rat at 1 mg/kg, po administered via gavage measured under fasted conditions by LC-MS/MS analysis; format: ADME, organism-based; set-up: dose 1 mg/kg, route oral; details: in vivo
Outline: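 Jugular-cannulated male Sprague-Dawley rats, 280–330 g, fasted overnight to 4 h post-dose. Single dose in 50 mM HEPES-buffered saline pH 7.4, by oral gavage or as tail-vein i.v. bolus. Blood into heparin/NEM tubes at 0–24 h. Plasma measured by LC-MS/MS; noncompartmental analysis; Tmax observed; Vd = dose/(AUCinf·λz).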

[2] = AUC(0 to last) in Sprague-Dawley rat at 30 mg/kg, po administered via gavage measured under fasted conditions by LC-MS/MS analysis; format: ADME, organism-based; set-up: time 0 - last, dose 30 mg/kg, route oral; details: plasma
Outline: (§1)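 Fasted male Sprague-Dawley rats (280–330 g) received 0.1, 1, 10 or 30 mg/kg by oral gavage in 50 mM HEPES buffered saline, pH 7.4. Blood drawn at 0.25–24 h into heparin/NEM tubes; plasma analyzed by LC-MS/MS. Cmax taken as observed. AUC by linear trapezoidal rule with extrapolation by λz. Cl/F and Vd/F reported. Mean ± S.D., n = 4–9.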

[3] = Half life in Sprague-Dawley rat at 0.1 mg/kg, po administered via gavage measured under fasted conditions by LC-MS/MS analysis; format: ADME, organism-based; set-up: dose 0.1 mg/kg, route oral; details: in vivo
[4] = Phase 1 metabolic stability in monkey liver microsomes assessed as compound remaining at 10 uM measured for 1 hr by LC-MS/MS analysis; format: ADME, Macaca mulatta; details: rhesus monkey, read-out: Stability
Outline: (§2)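 Liver microsomes (0.5 mg/ml) were incubated with 10 µM compound (final) in 100 mM potassium phosphate, pH 7.4. An NADPH-regenerating system was present: 1.3 mM NADPH, 3.3 mM glucose 6-phosphate, 3.3 mM MgCl2, 0.4 U/ml G6PDH and 50 µM sodium citrate. Runs were in duplicate, with samples taken up to 1 h and quenched with acetonitrile containing internal standard. Loss of compound was followed by LC-MS/MS.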

[5] = Cmax in cynomolgus monkey at 5 mg/kg, iv administered as bolus injection by LC-MS/MS analysis; format: ADME, organism-based, Macaca fascicularis; set-up: dose 5 mg/kg, route intravenous; details: in vivo
Outline: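 Cynomolgus monkeys (n = 3) received a nominal 5 mg/kg dose in 50 mM HEPES, TCEP-treated to prevent disulfide formation. Dosing was either an IV bolus via cephalic or saphenous vein or oral. Arterial cannula blood was collected into NEM-containing heparinized tubes for up to 9 days and analyzed by LC-MS/MS. Noncompartmental analysis gave t1/2 = 0.693/λz and F% = dose-normalized mean AUCinf p.o./i.v. ×100.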

[6] = Phase 2 metabolic stability in monkey liver microsomes assessed as compound remaining at 10 uM measured for 1 hr by LC-MS/MS analysis; format: ADME, Macaca mulatta; details: rhesus monkey, read-out: Stability
Outline: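 For glucuronidation, compound was preincubated at 37°C in 50 mM Tris-HCl, pH 7.5, with 0.5 mg/ml liver microsomes, 8 mM MgCl2 and 25 µg/ml alamethicin. Reactions were started in duplicate with 2 mM UDPGA (final). Samples were taken up to 1 h, quenched with acetonitrile containing internal standard, and compound disappearance was measured by LC-MS/MS.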

[7] = Phase 1 metabolic stability in rat liver microsomes assessed as compound remaining at 10 uM measured for 1 hr by LC-MS/MS analysis; format: ADME; details: read-out: Stability; outline: as §2
[8] = tested on: Cynomolgus monkey; assay: Clearance in cynomolgus monkey at 5 mg/kg, iv administered as bolus injection by LC-MS/MS analysis; format: ADME, organism-based, Macaca fascicularis; set-up: dose 5 mg/kg, route intravenous; details: in vivo
Outline: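 Cynomolgus monkeys (n = 3) given a 5 mg/kg intravenous bolus via cephalic or saphenous vein. Dosing solution in 50 mM HEPES, TCEP-treated. Arterial cannula blood collected up to 9 days into heparin/NEM tubes. Plasma assayed by LC-MS/MS. Noncompartmental analysis.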

[9] = AUC(0 to infinity) in Sprague-Dawley rat at 1 mg/kg, iv administered as bolus injection measured under fasted conditions by LC-MS/MS analysis; format: ADME, organism-based; set-up: time infinity, dose 1 mg/kg, route intravenous; details: plasma
Outline: (§3)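 Male Sprague-Dawley rats (280–330 g), jugular vein cannulated, fasted overnight until 4 h post-dose. Single tail-vein bolus of 0.1, 1, 10 or 30 mg/kg in 50 mM HEPES buffered saline, pH 7.4. Blood drawn 0–24 h into heparin tubes containing NEM. Plasma quantified by LC-MS/MS after NEM derivatization. Noncompartmental analysis: AUClast by linear trapezoidal rule, Cl = dose/AUC0-∞. Mean ± S.D., n = 4–9.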

[10] = Clearance in Sprague-Dawley rat at 30 mg/kg, iv administered as bolus injection measured under fasted conditions by LC-MS/MS analysis; format: ADME, organism-based; set-up: dose 30 mg/kg, route intravenous; details: in vivo; outline: as §3
[11] = tested on: Rattus norvegicus; assay: Apparent oral clearance in Sprague-Dawley rat at 0.1 mg/kg, po administered via gavage measured under fasted conditions by LC-MS/MS analysis; format: ADME, organism-based; set-up: dose 0.1 mg/kg, route oral; details: in vivo; outline: as §1
[12] = Cmax in Sprague-Dawley rat at 10 mg/kg, po administered via gavage measured under fed conditions by LC-MS/MS analysis; format: ADME, organism-based; set-up: dose 10 mg/kg, route oral; details: in vivo
Outline: (§4)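 Nonfasted male Sprague-Dawley rats given a single 10 mg/kg oral dose in 50 mM HEPES buffered saline, pH 7.4. Plasma collected 0.25–24 h into heparin/NEM tubes and assayed by LC-MS/MS. Noncompartmental parameters derived, including Cl/F and Vd/F. Mean ± S.D., n = 6–9.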

[13] = Tmax in cynomolgus monkey at 5 mg/kg, iv administered as bolus injection by LC-MS/MS analysis; format: ADME, organism-based, Macaca fascicularis; set-up: dose 5 mg/kg, route intravenous; details: in vivo
Outline: (§5)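 Cynomolgus monkeys (n=3) dosed at 5 mg/kg nominal, TCEP-treated 50 mM HEPES solution, either as i.v. bolus (cephalic or saphenous vein) or orally. Arterial cannula blood into heparin/NEM tubes for up to 9 days. Plasma parent and homodisulfide measured by LC-MS/MS; Tmax observed.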

[14] = AUC(0 to infinity) in Sprague-Dawley rat at 10 mg/kg, po administered via gavage measured under fed conditions by LC-MS/MS analysis; format: ADME, organism-based; set-up: time infinity, dose 10 mg/kg, route oral; details: plasma; outline: as §4
[15] = Cmax in Sprague-Dawley rat plasma at 10 mg/kg/day, po administered for 5 days by LC-MS/MS analysis; format: ADME, organism-based; set-up: dose 10 mg/kg/day, route oral
Outline: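 Male Sprague-Dawley rats were dosed orally with 10 mg/kg/day, either once or daily for 5 days; n = 4 per group. Blood was taken by cardiac puncture and liver, kidney, brain and sciatic nerve were collected at 0–8 h post-dose. Tissues were homogenized in PBS containing NEM at equal volume per gram. NEM-derivatized analyte was extracted with methanol and quantified by LC-MS/MS (1–5000 ng/ml). Cmax is the observed value.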

[16] = Metabolic stability in Sprague-Dawley rat plasma assessed as compound remaining at 5 uM after 1 hr by LC-MS/MS analysis; format: ADME, cell-free; details: read-out: Stability
Outline: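 Compound at 5 and 10 µM was incubated at 37°C in Sprague-Dawley rat or cynomolgus monkey plasma. Aliquots taken at 0, 30 and 60 min were quenched with acetonitrile and analyzed by LC-MS/MS. Percent remaining = analyte/internal-standard area ratio at time t divided by that at time 0.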

[17] = Apparent volume of distribution in Sprague-Dawley rat at 1 mg/kg, po administered via gavage measured under fasted conditions by LC-MS/MS analysis; format: ADME, organism-based; set-up: dose 1 mg/kg, route oral; details: in vivo; outline: as §1
[18] = AUC(0 to last) in Sprague-Dawley rat at 1 mg/kg, po administered via gavage measured under fasted conditions by LC-MS/MS analysis; format: ADME, organism-based; set-up: time 0 - last, dose 1 mg/kg, route oral; details: plasma; outline: as §1
[19] = Tmax in cynomolgus monkey at 5 mg/kg, po by LC-MS/MS analysis; format: ADME, organism-based, Macaca fascicularis; set-up: dose 5 mg/kg, route oral; details: in vivo; outline: as §5

## O=C(O)c1cccc(-c2cccc(CCS)c2C(=O)O)c1
[1]
  Tmax: 34.8 min
[2]
  AUC(0-t): 76100 ng·h/mL
[3]
  half-life: 560 min
[4]
  remaining at 1 h, 10 µM: > 90%
[5]
  Cmax: 68000 ng/mL
[6]
  remaining at 1 h, 10 µM: > 90%
[7]
  remaining at 1 h, 10 µM: > 90%
[8]
  CL: 0.367 mL/min/kg
[9]
  AUC(0-inf): 13000 ng·h/mL
[10]
  clearance: 3 mL/min/kg
[11]
  CL/F: 8.5 mL/min/kg
[12]
  Cmax: 16200 ng/mL
[13]
  Tmax: 4.8 min
[14]
  AUC(0-inf): 37100 ng·h/mL
[15]
  Cmax: 6080 ng/mL
[16]
  remaining at 1 h, 5 µM: 55%
[17]
  Vd/F: 1.65 L/kg
[18]
  AUC(0-t): 2610 ng·h/mL
[19]
  Tmax: 25.2 min
